In ChEMBL document CHEMBL1133596, “Synthesis and antitumor activities of novel pyrimidine derivatives of 2,3-O,O-dibenzyl-6-deoxy-L-ascorbic acid and 4,5-didehydro-5,6- dideoxy-L-ascorbic acid” (J Med Chem, 2000):
Values after ≈ are worked out from the molar mass of the structure shown.

Columns and labels:
HEL [1] = assay: Evaluated for minimum cytotoxic concentration that causes a microscopically detectable alteration of normal HEL cell morphology; assay type: functional; conditions: Homo sapiens
In short: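 HEL fibroblast cultures were examined by microscope. MCC is the lowest concentration, in µg/mL, that causes a detectable change in normal cell morphology.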

L1210 = assay: Evaluated for the inhibition of tumor cell growth of murine leukemia malignant tumor cell line (L1210/0); assay type: functional, cell-based; conditions: Mus musculus
In short: (§1)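 Proliferation of the murine (L1210/0, FM3A/0) and human T-lymphoblast (Molt4/C8, CEM/0) lines was measured following the procedure originally described for mouse L1210 cells. IC50 is the concentration, in µg/mL, that inhibits tumour cell proliferation by 50%.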

MOLT-4 = assay: Evaluated for the inhibition of tumor cell growth of Human T-Lymphocyte cells (Molt4/C8); assay type: functional, cell-based; in short: as §1
HEL [2] = assay: Evaluated for cytotoxic concentration required to reduce normal human embryonic lung (fibroblast) HEL cell growth by 50%; assay type: functional
In short: (§2)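 Normal human embryonic lung fibroblasts (HEL) were grown with compound. CC50 is the concentration, in µg/mL, that reduces HEL cell growth by 50%.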

FM3A = assay: Evaluated for the inhibition of tumor cell growth of murine mammary carcinoma malignant tumor cell line (FM3A/0); assay type: functional, cell-based; conditions: Mus musculus; in short: as §1
CCRF-CEM = assay: Evaluated for the inhibition of tumor cell growth of Human T-Lymphocyte cells (CEM/0); assay type: functional, cell-based; in short: as §1
MEF = assay: Evaluated for cytotoxicity against murine embryo fibroblasts (MEF); assay type: functional, Mus musculus
In short: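 Murine embryo fibroblasts (MEF) were tested for inhibition of proliferation following the method originally described for mouse L1210 cells. Values are given as cytotoxic concentrations in µg/mL.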

HEL [3] = assay: Evaluated for cytotoxic concentration required to reduce normal human embryonic lung (fibroblast) (HEL) cell growth by 50%; assay type: functional; in short: as §2

How did the MCC (HEL [1]) turn out when `O=C1OC(C(O)Cn2ccc(=O)[nH]c2=O)C(OCc2ccccc2)=C1OCc1ccccc1` (stereo not drawn) was run?
Its MCC is over 50 µg/mL.

What about the IC50 (L1210) of the same molecule?
Its IC50 is 70.8 µg/mL (≈ 157 µM).

What about the IC50 (MOLT-4) of the same molecule?
The IC50 was 67.8 µg/mL (≈ 151 µM).

And the CC50 (HEL [2])?
Its CC50 is over 50 µg/mL.

And the IC50 (FM3A)?
The IC50 was 74.1 µg/mL (≈ 165 µM).

And the IC50 (CCRF-CEM)?
The IC50 was 68.6 µg/mL (≈ 152 µM).

`O=c1[nH]cc(F)c(=O)[nH]1` [FLUOROURACIL] was tested. Which IC50 (L1210) did it give?
Its IC50 is 0.04 µg/mL (≈ 0.308 µM).

What about the Cytotoxicity (MEF) of the same molecule?
The Cytotoxicity was 0.2 µg/mL.

What about the IC50 (MOLT-4) of the same molecule?
Its IC50 is 2.9 µg/mL (≈ 22.3 µM).

What about the IC50 (FM3A) of the same molecule?
Its IC50 is 0.02 µg/mL (≈ 0.154 µM).

What about the IC50 (CCRF-CEM) of the same molecule?
The IC50 was 1.2 µg/mL (≈ 9.23 µM).

What does the source list for `O=C1O/C(=C\Cn2ccc(=O)[nH]c2=O)C(OCc2ccccc2)=C1O`?
MCC (HEL [1]): > 50 µg/mL; IC50 (L1210): > 200 µg/mL; CC50 (HEL [3]): > 50 µg/mL; IC50 (MOLT-4): > 200 µg/mL; IC50 (FM3A): > 200 µg/mL; IC50 (CCRF-CEM): > 200 µg/mL

How did the MCC (HEL [1]) turn out when `O=C1O/C(=C\Cn2ccc(=O)[nH]c2=O)C(O)=C1O` was run?
Its MCC is over 50 µg/mL.

And the IC50 (L1210)?
The IC50 was over 200 µg/mL.

And the CC50 (HEL [3])?
Its CC50 is over 50 µg/mL.

What about the IC50 (MOLT-4) of the same molecule?
Its IC50 is over 200 µg/mL.

What about the IC50 (FM3A) of the same molecule?
The IC50 was over 200 µg/mL.

And the IC50 (CCRF-CEM)?
The IC50 was over 200 µg/mL.

Which results are given for `O=C1OC(C(O)Cn2cc(F)c(=O)[nH]c2=O)C(OCc2ccccc2)=C1OCc1ccccc1` (stereo not drawn)?
MCC (HEL [1]): 50 µg/mL; IC50 (L1210): 65.6 µg/mL (≈ 140 µM); IC50 (MOLT-4): 81.2 µg/mL (≈ 173 µM); CC50 (HEL [2]): 33.4 µg/mL (≈ 71.3 µM); IC50 (FM3A): 52.2 µg/mL (≈ 111 µM); IC50 (CCRF-CEM): 74 µg/mL (≈ 158 µM)

Which results are given for `O=C1OC(C(O)Cn2cc(C(F)(F)F)c(=O)[nH]c2=O)C(OCc2ccccc2)=C1OCc1ccccc1` (stereo not drawn)?
MCC (HEL [1]): 50 µg/mL; IC50 (L1210): 26 µg/mL (≈ 50.2 µM); CC50 (HEL [3]): 31.7 µg/mL (≈ 61.1 µM); IC50 (MOLT-4): 47.4 µg/mL (≈ 91.4 µM); IC50 (FM3A): 38.4 µg/mL (≈ 74.1 µM); IC50 (CCRF-CEM): 19 µg/mL (≈ 36.6 µM)

`O=C1O/C(=C\Cn2cc(C(F)(F)F)c(=O)[nH]c2=O)C(O)=C1O` was tested. Which MCC (HEL [1]) did it give?
The MCC was over 50 µg/mL.

And the IC50 (L1210)?
The IC50 was 76.1 µg/mL (≈ 238 µM).

And the CC50 (HEL [3])?
Its CC50 is over 50 µg/mL.

And the IC50 (MOLT-4)?
Its IC50 is over 200 µg/mL.

And the IC50 (FM3A)?
Its IC50 is 162 µg/mL (≈ 506 µM).

And the IC50 (CCRF-CEM)?
Its IC50 is over 200 µg/mL.

`O=C1O/C(=C\Cn2cc(F)c(=O)[nH]c2=O)C(O)=C1O` was tested. Which MCC (HEL [1]) did it give?
Its MCC is over 50 µg/mL.

What about the IC50 (L1210) of the same molecule?
The IC50 was 1.4 µg/mL (≈ 5.18 µM).

What about the Cytotoxicity (MEF) of the same molecule?
Its Cytotoxicity is 0.92 µg/mL.

What about the CC50 (HEL [3]) of the same molecule?
Its CC50 is 23 µg/mL (≈ 85.1 µM).

What about the IC50 (MOLT-4) of the same molecule?
Its IC50 is 31.8 µg/mL (≈ 118 µM).

What about the IC50 (FM3A) of the same molecule?
The IC50 was 0.78 µg/mL (≈ 2.89 µM).

What about the IC50 (CCRF-CEM) of the same molecule?
Its IC50 is 20.9 µg/mL (≈ 77.4 µM).

Which IC50 (L1210) does the source give for `O=c1[nH]c(=O)n([C@H]2C[C@H](O)[C@@H](CO)O2)cc1F` [FLOXURIDINE] here?
Its IC50 is 0.0003 µg/mL (≈ 0.00122 µM).

What about the Cytotoxicity (MEF) of the same molecule?
Its Cytotoxicity is 0.0001 µg/mL.

And the IC50 (MOLT-4)?
The IC50 was 2.6 µg/mL (≈ 10.6 µM).

What about the IC50 (FM3A) of the same molecule?
Its IC50 is 0.0008 µg/mL (≈ 0.00325 µM).

What about the IC50 (CCRF-CEM) of the same molecule?
The IC50 was 0.003 µg/mL (≈ 0.0122 µM).
